Assays:
[1] = Inhibition of Saccharomyces cerevisiae alpha-glucosidase using p-nitrophenyl-alpha-D-glucopyranoside substrate incubated for 30 mins
In short: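 Sample solution received 3 mM p-nitrophenyl-α-D-glucopyranoside and 0.2 U/mL α-glucosidase (stock levels) in 0.01 M phosphate buffer pH 7.0, incubated at 37 °C for 30 min. Stopped with 0.1 M Na2CO3; p-nitrophenol release read at 401 nm. IC50 is the concentration giving 50% inhibition of enzyme activity; acarbose as positive control.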

[2] = system: HeLa; assay: Cytotoxicity against human HeLa cells assessed as reduction in cell viability incubated for 72 hrs by WST-8 dye based assay; format: functional
In short: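 HeLa cells kept in DMEM with 10% FBS, 0.1% NaHCO3 and 1% antibiotic-antimycotic. Cells seeded at 2 × 10^3/well and grown 24 h at 37 °C in humidified 5% CO2. Washed with PBS, then exposed to serially diluted samples in DMEM for 72 h. Washed twice, given DMEM with 10% WST-8 for 3 h, A450 read; viability from mean of three wells; IC50.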

[3] = system: Saccharomyces cerevisiae; assay: Potency index, ratio of IC50 for Acarbose to IC50 for test compound for inhibition of Saccharomyces cerevisiae alpha-glucosidase using p-nitrophenyl-alpha-D-glucopyranoside substrate incubated for 30 mins

Row | SMILES | IC50 [1] [µM] | IC50 [2] [µM] | Ratio IC50 [3]
1 | C=C1[C@@H](OC(C)=O)CC[C@@]2(C)C[C@H](OC)C3=C(C)C[C@H](OC(C)=O)[C@@H]([C@@H](OC(C)=O)[C@H]12)C3(C)C | 31.8 | – | –
2 | C[C@H]1O[C@H](O[C@H]2[C@H](O)[C@@H](O)[C@@H](O[C@H]3[C@H](O)[C@@H](O)C(O)O[C@@H]3CO)O[C@@H]2CO)[C@H](O)[C@@H](O)[C@@H]1N[C@H]1C=C(CO)[C@@H](O)[C@H](O)[C@H]1O (some centres undefined) [ACARBOSE] | 215 | – | –
3 | CC(=O)O[C@@]12CO[C@@H]1C[C@H](O)[C@@]1(C)C(=O)[C@H](O)C3=C(C)C(=O)C[C@@](O)([C@@H](OC(=O)c4ccccc4)[C@H]21)C3(C)C | > 250 | > 10 | –
4 | COc1cc(C[C@H]2COC(=O)[C@@H]2Cc2ccc(O)c(OC)c2)ccc1O [MATAIRESINOL] | 46.5 | – | –
5 | C=C1[C@@H](OC(=O)/C=C/c2ccccc2)C[C@H](OC(C)=O)[C@]2(C)[C@@H]1C[C@@H]1C[C@H](OC(C)=O)C(C)=C([C@@H](OC(C)=O)[C@@H]2OC(C)=O)C1(C)C | 38 | 5.7 | –
6 | COc1cc([C@H]2c3cc(O)c(OC)cc3C[C@H]3C(=O)OC[C@H]23)ccc1O [ALPHA-CONIDENDRIN] | 194 | > 10 | –
7 | C=C1[C@@H](OC(C)=O)CC[C@@]2(C)C[C@H](OC(C)=O)C3=C(C)C[C@H](OC(=O)C(C)C(C)O)[C@@H]([C@@H](OC(C)=O)[C@H]12)C3(C)C (some centres undefined) | 194 | > 10 | –
8 | CC(=O)O[C@@]12CO[C@@H]1C[C@@H](O)[C@@]1(C)C(=O)[C@H](O)C3=C(C)[C@@H](OC(=O)[C@H](O)[C@@H](NC(=O)c4ccccc4)c4ccccc4)C[C@@](O)([C@@H](OC(=O)c4ccccc4)[C@H]21)C3(C)C | 48.8 | 8.5e-05 | –
9 | C=C1[C@@H](OC(=O)/C=C/c2ccccc2)C[C@H](OC(C)=O)[C@]2(C)[C@@H]1C[C@@H]1C[C@H](O)C(C)=C([C@@H](OC(C)=O)[C@@H]2OC(C)=O)C1(C)C [TAXEZOPIDINE H] | 15 | > 10 | –
10 | CCCCCC(=O)N[C@@H](c1ccccc1)[C@@H](O)C(=O)O[C@H]1C[C@@]2(O)[C@@H](OC(=O)c3ccccc3)[C@@H]3[C@]4(OC(C)=O)CO[C@@H]4C[C@H](O[C@@H]4OC[C@@H](O)[C@H](O)[C@H]4O)[C@@]3(C)C(=O)[C@H](O)C(=C1C)C2(C)C | 86.9 | 0.05 | –
11 | C=C1[C@@H](O)C[C@H](OC(C)=O)[C@@]2(C)[C@@H](OC(C)=O)[C@H](OC(C)=O)C3=C(C)C(=O)C[C@@H]([C@@H](OC(C)=O)[C@H]12)C3(C)C | > 250 | > 10 | –
12 | C=C1[C@H]2C[C@]34CC=C(C)C3[C@@H](OC4(C)C)[C@H](OC(C)=O)[C@]2(C)[C@@H](OC(C)=O)C[C@@H]1O (some centres undefined) | 88.5 | > 10 | –
13 | CC1(C)CC[C@]2(C(=O)O)CC[C@]3(C)C(=CC[C@@H]4[C@@]5(C)CC[C@H](O)C(C)(C)[C@@H]5CC[C@]43C)[C@@H]2C1 [OLEANOLIC_ACID] | 87.2 | – | –
14 | CC(C)CC[C@@H](O)[C@](C)(O)[C@H]1CC[C@@]2(O)C3=CC(=O)[C@@H]4C[C@@H](O)[C@@H](O)C[C@]4(C)[C@H]3CC[C@]12C [PONASTERONE A] | 115 | > 10 | –
15 | CCCCCCCCC/C=C\CC/C=C/[C@@H](O)[C@H](CO[C@@H]1O[C@H](CO)[C@@H](O)[C@H](O)[C@H]1O)NC(=O)[C@H](O)CCCCCCCCCCCCC | > 250 | > 10 | –
16 | CO[C@H]1O[C@H]2[C@@H]3[C@@H]1[C@@H](O)C[C@H](O)[C@@]3(C)[C@@H](O)[C@H](OC(C)=O)C1=C(C)[C@@H](OC(C)=O)C[C@]2(O)C1(C)C | 97.5 | > 10 | –
17 | C=C1[C@@H]2[C@H](OC(C)=O)[C@@H]3CC(=O)[C@@]4(C)OC[C@@]3(C)[C@@]4(O)[C@@H](OC(C)=O)[C@H](OC(C)=O)[C@]2(COC(=O)c2ccccc2)[C@@H](OC(C)=O)C[C@@H]1O | > 250 | > 10 | –
18 | CC(=O)O[C@@]12CO[C@@H]1C[C@H](O)[C@@]1(C)C(=O)[C@H](O)C3=C(C)[C@@H](OC(=O)[C@H](O)[C@@H](NC(=O)c4ccccc4)c4ccccc4)C[C@@](O)([C@@H](OC(=O)c4ccccc4)[C@H]21)C3(C)C | > 250 | 0.00075 | –
19 | C/C=C(\C)C(=O)N[C@@H](c1ccccc1)[C@@H](O)C(=O)O[C@H]1C[C@@]2(O)[C@@H](OC(=O)c3ccccc3)[C@@H]3[C@]4(OC(C)=O)CO[C@@H]4C[C@H](O[C@@H]4OC[C@@H](O)[C@H](O)[C@H]4O)[C@@]3(C)C(=O)C(=O)C(=C1C)C2(C)C | 142 | – | –
20 | C=C1[C@@H](OC(=O)/C=C/c2ccccc2)C[C@H](OC(C)=O)[C@@]2(C)[C@@H](OC(C)=O)[C@H](OC(C)=O)C3=C(C)C(=O)C[C@@H]([C@@H](OC(C)=O)[C@H]12)C3(C)C | 111 | – | –
21 | C=C1[C@@H](OC(C)=O)CC[C@@]2(C)C[C@H](OC)C3=C(C)C[C@H](OC(=O)C(C)C(C)O)[C@@H]([C@@H](OC(C)=O)[C@H]12)C3(C)C (some centres undefined) | 3.6 | – | 60
22 | CC=C(C)C(=O)N[C@@H](c1ccccc1)[C@@H](O)C(=O)O[C@H]1C[C@@]2(O)[C@@H](OC(=O)c3ccccc3)[C@@H]3[C@]4(OC(C)=O)CO[C@@H]4C[C@H](O[C@@H]4OC[C@@H](O)[C@H](O)[C@H]4O)[C@@]3(C)C(=O)[C@H](OC(C)=O)C(=C1C)C2(C)C | > 250 | 0.14 | –
23 | CC(=O)O[C@H]1C(=O)[C@]2(C)[C@H](O)C[C@H]3OC[C@@]3(OC(C)=O)[C@H]2[C@H](OC(=O)c2ccccc2)[C@]2(O)C[C@H](OC(=O)[C@H](O)[C@@H](NC(=O)c3ccccc3)c3ccccc3)C(C)=C1C2(C)C | 42.7 | – | –
24 | C=C1[C@@H](O)C[C@H](OC(C)=O)[C@@]2(C)[C@@H](OC(C)=O)[C@H](OC(C)=O)C3=C(C)C(=O)C[C@@H]([C@@H](O)[C@H]12)C3(C)C | > 250 | > 10 | –
25 | CC(=O)O[C@H]1C(=O)[C@@]2(C)[C@H]([C@H](OC(=O)c3ccccc3)[C@]3(O)C[C@H](OC(=O)[C@H](O)[C@@H](NC(=O)c4ccccc4)c4ccccc4)C(C)=C1C3(C)C)[C@]1(OC(C)=O)CO[C@@H]1C[C@@H]2O [PACLITAXEL] | > 250 | – | –
26 | CCCCCC(=O)N[C@@H](c1ccccc1)[C@@H](O)C(=O)O[C@H]1C[C@@]2(O)[C@@H](OC(=O)c3ccccc3)[C@@H]3[C@]4(OC(C)=O)CO[C@@H]4C[C@H](O[C@@H]4OC[C@@H](O)[C@H](O)[C@H]4O)[C@@]3(C)C(=O)[C@H](OC(C)=O)C(=C1C)C2(C)C | 94.1 | 0.0015 | –
27 | COc1cc(C[C@@H]2COC(=O)[C@H]2Cc2ccc(O)c(OC)c2)ccc1O | 175 | > 10 | –
28 | CC(=O)O[C@@]12CO[C@@H]1C[C@H](O[C@@H]1OC[C@@H](O)[C@H](O)[C@H]1O)[C@@]1(C)C(=O)C(=O)C3=C(C)CC[C@@]3(C(C)(C)OC(=O)c3ccccc3)[C@@H](O)[C@H]21 | 83.6 | 4.9 | –
29 | C=C1[C@@H](O)CC[C@@]2(C)C[C@H](OC)C3=C(C)C[C@H](OC(=O)C(C)C(C)O)[C@@H]([C@@H](OC(C)=O)[C@H]12)C3(C)C (some centres undefined) | 113 | – | –

From ChEMBL document CHEMBL4184136, “α-Glucosidase Inhibitory and Cytotoxic Taxane Diterpenoids from the Stem Bark of Taxus wallichiana” (J Nat Prod, 2017)
